Source: article PMC8798225 (Nature, 2021)

What was measured:
[1] = biological target: T1, Ubr1 (Saccharomyces cerevisiae, UniProt P19812); assay: In vitro Ubr1-dependent ubiquitination assay; format: biochemical; conditions: n = 2
Outline: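 Multi-turnover reaction at 30 °C in 50 mM HEPES pH 7.5, 0.15 M NaCl, 10 mM MgCl2, 5 mM ATP. It contained 0.1 µM Uba1, 4 µM Ubc2, 0.25 µM Ubr1 (wild-type or mutant at the same level), 80 µM Ub and 5 µM substrate. Substrate was Degron or Ub-Degron labelled at an added C-terminal Cys with fluorescein-5-maleimide. Reactions were stopped in SDS sample buffer and resolved by SDS-PAGE with fluorescence imaging.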

[2] = biological target: T2, Ubc2 (Saccharomyces cerevisiae, UniProt P06104); assay: Accessibility of the catalytic cysteine; format: biochemical; conditions: fluorescein-5-maleimide, presence or absence of synthetic U2BR peptide; average fluorescence, n = 2
T2 sequence (P06104 1-172): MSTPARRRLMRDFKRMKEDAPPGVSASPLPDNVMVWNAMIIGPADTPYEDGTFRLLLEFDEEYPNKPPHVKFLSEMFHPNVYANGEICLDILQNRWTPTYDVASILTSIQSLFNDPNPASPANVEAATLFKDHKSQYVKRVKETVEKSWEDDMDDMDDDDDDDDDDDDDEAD

[3] = biological target: T1, Ubr1; assay: Single-turnover pulse-chase Ub transfer, elongation step; format: biochemical; conditions: 0.5 μM Ubr1, 30 °C, 5 min, n = 2
[4] = biological target: T3, Ubc2 (Saccharomyces cerevisiae), wild type (Saccharomyces cerevisiae, UniProt P06104 3-152); assay: ITC
T3 sequence: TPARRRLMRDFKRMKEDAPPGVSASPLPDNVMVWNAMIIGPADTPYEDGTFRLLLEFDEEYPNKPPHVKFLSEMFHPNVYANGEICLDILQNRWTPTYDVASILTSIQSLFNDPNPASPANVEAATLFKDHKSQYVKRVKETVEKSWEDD

T1 sequence (P19812 whole entry, one chain of several): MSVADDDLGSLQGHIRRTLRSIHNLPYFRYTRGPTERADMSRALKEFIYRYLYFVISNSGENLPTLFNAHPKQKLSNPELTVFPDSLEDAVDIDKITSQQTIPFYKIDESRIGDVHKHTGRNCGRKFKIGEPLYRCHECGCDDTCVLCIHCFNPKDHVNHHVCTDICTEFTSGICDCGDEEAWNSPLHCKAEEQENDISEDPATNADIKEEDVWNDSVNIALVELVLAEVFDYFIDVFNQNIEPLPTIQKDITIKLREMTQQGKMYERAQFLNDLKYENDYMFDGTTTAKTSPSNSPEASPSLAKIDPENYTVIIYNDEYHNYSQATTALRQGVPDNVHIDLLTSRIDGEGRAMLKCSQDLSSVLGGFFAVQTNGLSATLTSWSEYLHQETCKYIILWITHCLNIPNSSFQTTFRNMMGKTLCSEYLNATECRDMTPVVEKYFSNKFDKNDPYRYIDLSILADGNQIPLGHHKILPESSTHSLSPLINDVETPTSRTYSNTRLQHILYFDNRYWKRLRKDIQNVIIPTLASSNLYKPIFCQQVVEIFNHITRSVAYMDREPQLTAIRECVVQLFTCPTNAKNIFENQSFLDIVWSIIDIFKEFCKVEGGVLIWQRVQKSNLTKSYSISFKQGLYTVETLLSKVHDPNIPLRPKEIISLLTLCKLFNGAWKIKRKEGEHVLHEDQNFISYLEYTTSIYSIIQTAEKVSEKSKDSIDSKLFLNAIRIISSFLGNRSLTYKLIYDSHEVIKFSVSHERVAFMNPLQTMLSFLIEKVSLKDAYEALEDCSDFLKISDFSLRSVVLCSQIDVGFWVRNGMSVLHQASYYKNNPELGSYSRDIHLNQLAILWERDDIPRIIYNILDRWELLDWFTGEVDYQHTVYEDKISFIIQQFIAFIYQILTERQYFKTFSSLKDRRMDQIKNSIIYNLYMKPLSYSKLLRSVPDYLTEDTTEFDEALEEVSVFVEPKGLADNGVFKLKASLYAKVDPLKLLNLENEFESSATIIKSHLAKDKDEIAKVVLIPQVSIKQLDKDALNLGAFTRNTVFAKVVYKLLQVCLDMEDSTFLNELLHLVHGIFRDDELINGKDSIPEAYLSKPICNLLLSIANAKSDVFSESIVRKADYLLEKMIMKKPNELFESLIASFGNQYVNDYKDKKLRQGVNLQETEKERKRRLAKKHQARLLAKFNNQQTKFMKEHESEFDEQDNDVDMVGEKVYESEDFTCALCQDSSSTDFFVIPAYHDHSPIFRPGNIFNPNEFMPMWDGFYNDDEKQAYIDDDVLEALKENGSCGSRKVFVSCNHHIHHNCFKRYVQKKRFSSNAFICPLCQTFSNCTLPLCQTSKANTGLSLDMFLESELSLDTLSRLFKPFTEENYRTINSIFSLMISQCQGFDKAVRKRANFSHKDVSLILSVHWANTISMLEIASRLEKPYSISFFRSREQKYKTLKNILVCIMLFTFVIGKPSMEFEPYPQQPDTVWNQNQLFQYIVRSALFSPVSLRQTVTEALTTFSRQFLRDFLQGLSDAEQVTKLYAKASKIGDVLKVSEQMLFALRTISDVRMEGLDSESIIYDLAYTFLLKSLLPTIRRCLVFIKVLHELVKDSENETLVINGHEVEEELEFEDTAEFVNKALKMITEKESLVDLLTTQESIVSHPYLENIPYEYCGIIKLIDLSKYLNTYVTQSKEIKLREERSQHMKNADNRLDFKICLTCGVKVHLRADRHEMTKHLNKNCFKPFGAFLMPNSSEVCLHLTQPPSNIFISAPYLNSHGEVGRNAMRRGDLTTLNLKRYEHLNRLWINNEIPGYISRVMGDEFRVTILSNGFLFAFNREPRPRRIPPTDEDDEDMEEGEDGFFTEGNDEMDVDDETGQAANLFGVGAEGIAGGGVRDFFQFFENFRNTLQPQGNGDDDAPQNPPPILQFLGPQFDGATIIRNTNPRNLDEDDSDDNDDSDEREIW

U2BR peptide: free U2BR peptide (Ubr1 1165-1200), Ubc2 binding region (KERKRRLAKKHQARLLAKFNNQQTKFMKEHESEFDE; UniProt P19812 1165-1200, looked up, fragment)
inhibition of polyubiquitination by free U2BR peptide ([1]; increasing concentrations of synthetic U2BR peptide): inhibited polyubiquitination in a dose-dependent manner | accessibility of the catalytic cysteine (C88) of Ubc2 [2]: decreased

UBLM mutant: Ubr1 Ub binding loop mutant H678A/V679A/L680A/H681A
transfer of fluorescent Ub from Ubc2 to Ub-Degron [3]: failed to transfer fluorescent Ub from Ubc2 to Ub-Degron | monoubiquitinated product ([1]; Hs-Type-1 Degron and Type-2 Degron as substrates): accumulation of monoubiquitinated product | Ub transfer to Degron versus Ub-Degron ([1]; UBLM mutant of Ubr1): transferred more Ub to Degron than to Ub-Degron | polyubiquitination of Degron and Ub-Degron (effect of mutation) ([1]; fluorescent Degron and Ub-Degron, 30 °C, pH 7.5): substantially reduced

B1: N65A: N65A mutation of Ubc2 (protein, UniProt P06104 1-172, looked up, variant N65A)
Ubiquitin-conjugating enzyme …: MSTPARRRLMRDFKRMKEDAPPGVSASPLPDNVMVWNAMIIGPADTPYEDGTFRLLLEFDEEYPAKPPHVKFLSEMFHPNVYANGEICLDILQNRWTPTYDVASILTSIQSLFNDPNPASPANVEAATLFKDHKSQYVKRVKETVEKSWEDDMDDMDDDDDDDDDDDDDEAD
amount of polyubiquitinated Degron ([1]; Ubc2 N65A mutation): increased the amount of polyubiquitinated Degron

B2: Ubc2 (C88S): catalytically inactive Ubc2 (protein)
chain: TPARRRLMRDFKRMKEDAPPGVSASPLPDNVMVWNAMIIGPADTPYEDGTFRLLLEFDEEYPNKPPHVKFLSEMFHPNVYANGEISLDILQNRWTPTYDVASILTSIQSLFNDPNPASPANVEAATLFKDHKSQYVKRVKETVEKSWEDD
modifications: left off: His tag, N-terminal, state not stated
inhibitory effect of pre-mixed inactive Ubc2 on ubiquitination ([1]; increasing doses up to 12.5 μM pre-mixed with Ubr1 and Degron, then wild-type Ubc2 at 4 μM): Minimal inhibitory effects

KERKRRLAKKHQARLLAKFNNQQTKFMKEHESEFDE (peptide, UniProt P19812 1165-1200, looked up) [U2BR peptide (Ubr1 1165-1200)]
Kd [4]: 143 ± 45 nM
